Bioassay records (PubChem BioAssay)
HTR1A agonist: agonists of human 5-HT1a serotonin receptor; activation, % at 10 µM; CHO 5-HT1a Ga15 NFAT-bla reporter, FRET ratio; 0% basal, 100% maximal reference agonist; hit rate 0.56% among 65,000;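 active = activation above the screen-wide mean activation plus 3 SD, cut at about 19% in these data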;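 also: 0% = DMSO wells and 100% = 5-CT at EC100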
Target sequence (P08908 whole entry, looked up): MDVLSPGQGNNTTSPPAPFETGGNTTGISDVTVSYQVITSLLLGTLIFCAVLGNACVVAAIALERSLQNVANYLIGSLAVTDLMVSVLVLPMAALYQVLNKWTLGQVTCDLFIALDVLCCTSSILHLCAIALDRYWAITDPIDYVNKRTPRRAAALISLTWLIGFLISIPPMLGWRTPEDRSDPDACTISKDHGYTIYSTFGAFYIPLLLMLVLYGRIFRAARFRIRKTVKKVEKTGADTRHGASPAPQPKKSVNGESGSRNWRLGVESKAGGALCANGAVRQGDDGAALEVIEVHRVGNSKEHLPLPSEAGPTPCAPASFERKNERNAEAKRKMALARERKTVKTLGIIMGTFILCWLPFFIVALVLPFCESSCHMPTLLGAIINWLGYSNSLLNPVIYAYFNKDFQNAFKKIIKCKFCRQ
HEK293 NFkB inh: lowers PMA/ionomycin-induced NF-kB signal in HEK293 cells; HEK-293 NF-kB luciferase reporter, luminescence; inhibition, % at 3 µM; hit rate 0.21% among 62,000;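 active = inhibition above the mean of all tested compounds plus 3 SD, cut at about 40% in these data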;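 also: 0% = stimulated DMSO wells and 100% = 10 µM reference inhibitor 5653914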
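Signal: luciferase luminescence; Material: HEK-293 cells with stable firefly luciferase reporter driven by four HIV NF-kB elements; Probe or stimulus: PMA with ionomycin; Replication: tested once; Times: 1 h compound pretreatment, then 16 h stimulation at 37 °C, 5% CO2; Benchmarks: DMSO and 10 µM reference inhibitor; Evaluation: per-plate % inhibition versus controls.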
5-HT1A blocker: 5-HT1a (human) receptor antagonism. hit rate 0.68% among 62,000. CHO 5-HT1a Ga15 NFAT-bla reporter, antagonist mode. inhibition, % at 10 µM. AID 612. P08908;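 active = inhibition above the mean of all tested compounds plus 3 SD, cut at about 43% in these data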;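 also: receptor stimulated by 5-CT agonist at 100 nM near EC80; beta-lactamase reporter measured by ratiometric fluorescence of a cleavable substrate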
5HT1E ag: 5-HT1E (human) receptor agonism | CHO 5-HT1E Ga15 NFAT-bla reporter, FRET; 0% DMSO wells, 100% control agonist wells | activation, % at 6 µM | hit rate 0.69% among 65,000;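 active = activation above a set limit, the screen-wide mean activation plus 3 SD, cut at about 8.5% in these data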;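 also: 100% = positive control agonist at 1 µM giving full maximal response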
5HT1E antag: blocks the human 5-HT1E serotonin receptor | CHO 5-HT1E Ga15 NFAT-bla reporter, FRET, antagonist | inhibition, % at 6 µM | P28566 | hit rate 0.99% among 65,000;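 active = inhibition above a set limit, the mean inhibition across every tested compound plus 3 SD, cut at about 29% in these data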;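 also: signal is the 460 over 535 nm emission ratio of beta-lactamase substrate; 0% = agonist plus DMSO wells and 100% = wells without agonist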
Jurkat viability: reduces viability or proliferation of Jurkat cells; Jurkat E6.1 viability, ATP luminescence, 48 h; inhibition, % at 4 µM; hit rate 1.2% among 56,000; AID 463;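 active = inhibition above the mean inhibition of all tested compounds plus 3 SD, cut at about 28% in these data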
The depositor's hits bear a star; · = no result given. An excerpt weighted towards active compounds, which were near 3.3% of everything screened.

SMILES	HTR1A agonist	HEK293 NFkB inh	5-HT1A blocker	5HT1E ag	5HT1E antag	Jurkat viability
CSc1cccc(NC(=O)Nc2ccccc2)c1	0.1	0.9	25.9	10.1*	17.5	7.6
CCC(Oc1ccccc1)C(=O)N1CCN(c2ccccn2)CC1 (configuration not stated)	-1.5	8.9	5.3	-1.6	3.9	0.7
Cc1nn2c(=O)nc3sc4c(c3c2[nH]c1=O)CCCC4	-0.5	-8.4	-17.6	0.6	-2.8	-0.8
N#Cc1cn(-c2ccccc2)nc1-c1ccccc1	-3.1	5.8	29.4	-0.8	33.8*	8.3
COc1ccccc1N=c1oc2cc(O)ccc2cc1C(N)=O	44.7*	0.6	-92.1	18.8*	-24.6	43.3*
C=CCn1c(N)c(C(=O)Nc2ccccc2)c2nc3ccccc3nc21	26.9*	·	·	6.2	1.4	·
CC(=O)c1cccc(NC(=O)c2cc3nc(C)cc(C)n3n2)c1	0.0	-16.9	6.8	-1.0	5.8	13.1
CCCOc1ccccc1Cn1c(=O)oc2ccc(C)cc21	-2.1	17.5	43.8*	-1.4	14.0	·
O=c1[nH]c2ccccc2n1CCCSc1cnc2ccccc2n1	1.1	0.8	18.0	2.0	9.9	-2.6
CCc1nnc(NC(=O)CSc2nnc(-c3ccc(O)cc3)n2-c2ccccc2)s1	-2.6	9.4	1.3	-1.0	-5.7	5.0
COc1ccc(-c2ccc(SCC(=O)N3CCCC3)nn2)cc1OC	-2.4	5.5	-2.9	-0.3	30.4*	-1.6
CCOC(=O)CSc1n[nH]c(-c2ccco2)n1	-2.6	0.2	9.0	-0.3	12.7	-2.4
O=C(c1cccc2ccccc12)N1CCN(CC2CC=CCC2)CC1 (configuration not stated)	0.6	16.5	16.5	-1.7	-3.5	-6.0
CCOC(=O)c1c(C)c(C(=O)Nc2ccc3c(c2)OCCO3)c(C)n1C	-2.8	12.9	24.7	-0.7	-1.8	-0.6
Cc1ccc(C)c2[nH]c(=O)c(CN(CCN3CCCC3)C(=O)Nc3cccc(Cl)c3)cc12	-3.4	13.2	14.9	-0.1	-19.6	50.7*
O=C(CSc1nnc(-c2ccccn2)n1Cc1ccccc1)NC1CCCC1	-2.0	8.1	18.6	-1.7	-0.4	6.0
Cc1cccc2cc3c(nc12)SC(=NCC1CCCO1)N(Cc1ccco1)C3 (configuration not stated)	-3.4	9.5	57.2*	0.9	31.6*	0.7
CC(C)c1cc(C(=O)Nc2cccc(Cl)c2)no1	-2.3	-40.9	17.1	-1.1	6.4	2.1
CCOC(=O)c1c(C)[nH]c(C(=O)COC(=O)c2oc3ccc(OC)cc3c2C)c1C	-2.0	15.6	-4.9	35.0*	-7.7	1.8
O=S(=O)(Nc1ccc(S(=O)(=O)N2CCCCC2)cc1)c1cccs1	0.6	-1.0	-6.6	0.8	2.0	-4.7
O=C(Cn1nc(C(F)(F)F)c2c1CCCC2)Nc1ccc2c(c1)OCO2	-4.5	4.6	14.2	0.1	1.8	6.8
CC1CCN(S(=O)(=O)c2ccc(S(=O)(=O)NCC3COCCO3)cc2)CC1 (configuration not stated)	-2.4	17.4	-18.0	25.6*	5.0	2.5
CCOC(=O)c1c(C)n(C)c2ccc(OC)c(NC(=O)CN3CCN(C(=O)c4ccco4)CC3)c12	-3.4	30.0	9.7	-0.8	0.8	4.3
O=C(Cn1cnc2c(oc3ccccc32)c1=O)NCC1CCCO1 (configuration not stated)	0.0	3.3	3.0	0.5	0.0	·
O=C(Nc1cccc(F)c1)C1CCCN1S(=O)(=O)c1cccc2cccnc12 (configuration not stated)	0.8	-6.3	10.9	0.2	4.0	-3.4
SMILES	HTR1A agonist	HEK293 NFkB inh	5-HT1A blocker	5HT1E ag	5HT1E antag	Jurkat viability
OC1CCN(Cc2cccc(Oc3ccccc3)c2)CC1	-2.1	6.5	-2.1	0.7	4.9	-0.2
O=C(C1CCN(S(=O)(=O)c2cccc3cccnc23)CC1)N1CCN(c2ccccn2)CC1	2.2	13.2	-2.2	0.7	-5.3	-0.2
c1cncc(-c2nc(-c3ccc4c(c3)OCO4)cs2)c1	-5.2	-6.2	39.9	-1.4	19.3	·
O=C(NCCOc1nc(N2CCCCC2)nc(N2CCOCC2)n1)Nc1ccccc1	1.4	19.6	1.0	1.7	1.5	-0.6
CSc1ccc2nnc(-c3cccc(F)c3)n2n1	19.6*	12.1	-5.5	-0.5	6.2	-6.4
Oc1c(C(Nc2nc3ccccc3s2)c2ccco2)ccc2cccnc12 (configuration not stated)	5.6	70.9*	61.6*	-0.6	34.5*	62.1*
O=C(NCc1ccccn1)C1CCCN(S(=O)(=O)c2cccc3nsnc23)C1 (configuration not stated)	1.9	12.2	-16.4	0.2	-7.9	-1.5
COc1ccccc1N1CCN(Cc2ccco2)CC1	-4.5	2.7	16.0	9.2*	0.0	-2.3
Cc1ccc(N(CC2=NCCN2)c2cccc(O)c2)cc1	·	1.0	·	-1.8	52.2*	-2.7
Cc1ccc(-c2cnc(NC(=O)CCC(=O)N3CCCCC3)n2C)cc1	-0.6	65.0*	6.3	-2.0	1.2	3.4
O=C(CSc1nnc(Cc2cccs2)n1Cc1ccco1)Nc1cc(Cl)cc(Cl)c1	3.4	11.6	45.6*	1.2	-5.9	-7.4
COc1ccccc1-c1cc(C(F)(F)F)nc(S(=O)(=O)CCCC(=O)Nc2cc(C)on2)n1	-4.9	24.9	10.5	0.4	45.7*	-0.2
Cc1nnc(SCC(=O)Nc2sccc2C(N)=O)n1Cc1ccccc1	-1.1	5.8	-9.3	1.1	-3.9	-6.5
O=C(CSc1nnc(-c2ccco2)o1)NC(=O)C1COc2ccccc2O1 (configuration not stated)	-0.7	11.1	-10.9	0.4	-7.3	·
COc1cc(C2C3=C(Nc4ncnn42)c2ccccc2CC3)cc(OC)c1OC (configuration not stated)	-0.6	30.8	13.6	-0.2	61.2*	97.8*
COc1ccc(C(=O)N2CCN(S(=O)(=O)c3ccccc3)CC2)c(OC)c1	-1.8	7.4	-2.5	0.0	-10.3	-10.1
c1coc(-c2nn3c(Cn4nnc5ccccc54)nnc3s2)c1	1.5	5.9	-2.6	-0.4	0.0	4.4
CCOc1cc(CN2CCN(c3cccc(C(F)(F)F)c3)CC2)ccc1O	20.1*	14.0	33.4	8.3	8.8	5.8
CC(C)C(=O)NC(c1ccco1)c1ccc2cccnc2c1O (configuration not stated)	-1.0	20.1	39.3	-1.4	30.1*	90.1*
CS(=O)(=O)c1nc(-c2ccco2)cc(C(F)(F)F)n1	-5.3	14.0	103.1*	-1.3	99.5*	·
